Article PMC4437580 (Bioorganic & medicinal chemistry letters, 2014)

What was measured:
[1] = system: MDA-MB-231 cells; assay: Cell viability, trypan blue exclusion; format: cell-based; details: drug 24 μM, 24-hour treatment
Outline: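 MDA-MB-231 cells grown to 80% confluence, harvested, seeded at 1.5 × 10^5 cells/mL and left overnight. Medium replaced with FBS-free medium containing test compound at 24 μM. FBS added after 1 h, then a further 24 h exposure. Cell density counted by trypan blue exclusion. Viability (%) = treated density / DMSO-only control density × 100.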

[2] = target: untagged Asf1 (Homo sapiens, UniProt Q9Y294); assay: ALPHA binding studies with Asf1; details: two different versions of ALPHA; data not shown
[3] = target: Asf1-H3/H4 (Homo sapiens, UniProt Q9Y294); assay: Asf1-H3/H4 binding inhibition
Chain of Asf1-H3/H4 (Q9Y294 1-155): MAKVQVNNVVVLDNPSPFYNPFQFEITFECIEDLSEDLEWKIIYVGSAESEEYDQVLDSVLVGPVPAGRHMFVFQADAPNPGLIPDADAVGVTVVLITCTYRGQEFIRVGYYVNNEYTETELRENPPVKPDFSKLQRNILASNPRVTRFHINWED

Chain of untagged Asf1 (Q9Y294 1-155): as above

| Compound | Asf1-H3/H4 binding potency/activity, in words [3] | other results |
| --- | --- | --- |
| COc1ccc(-c2cc([C@@H](O)[C@@H]3CCCCN3)c3ccccc3n2)cc1.Cl [Compound 1] | – | Cell viability (cytotoxicity), in words [1]: potently inhibit cell viability; Binding to untagged Asf1, in words [2]: not to bind |
| COc1cc(/C=N/NC(=O)c2ccc(NC(C)=O)cc2)cc(Br)c1O [Compound 18] | significant loss of potency | – |
| COc1cc(/C=N/NC(=O)C2CCNCC2)cc(Br)c1O [Compound 25] | ineffective | – |
| COc1cc(/C=N/NC(=O)C2CCOCC2)cc(Br)c1O [Compound 26] | ineffective | – |
| COc1cc(/C=N/NC(=O)c2ccc(NC(=O)c3ccccc3)c(COCCN(C)C)c2)cc(Br)c1O [Compound 33] | did not improve potency | – |
| O=C(N/N=C/c1cc(Br)ccc1O)c1ccncc1 [Compound 47] | significant boost in potency | Assay interference (metal scavenging) ([3]; upon further analysis): false positive results |
| COc1cc(/C=N/N(C)C(=O)c2ccc(NC(=O)c3ccccc3)cc2)cc(Br)c1O [Compound 52] | tolerated | – |
